Compound activity: PubChem BioAssay, The Scripps Research Institute Molecular Screening Center
A selection: hits, their analogues and other compounds. The true share with any hit is near 2.9%.
OX1R antag-1 – antagonists of human orexin 1 receptor (OX1R); OX1R-expressing cells, FRET antagonist read-out; Orexin/Hypocretin receptor type 1 (Homo sapiens), O43613; 330,000 tested, 1.8% active; inhibition, % at 6.6 µM; in the data active means inhibition mostly above about 38%, no sharp cut-off; inactive means mostly below about 40%;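 further: 0% = agonist challenge alone and 100% = reference antagonist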
Target sequence (O43613 whole entry, looked up): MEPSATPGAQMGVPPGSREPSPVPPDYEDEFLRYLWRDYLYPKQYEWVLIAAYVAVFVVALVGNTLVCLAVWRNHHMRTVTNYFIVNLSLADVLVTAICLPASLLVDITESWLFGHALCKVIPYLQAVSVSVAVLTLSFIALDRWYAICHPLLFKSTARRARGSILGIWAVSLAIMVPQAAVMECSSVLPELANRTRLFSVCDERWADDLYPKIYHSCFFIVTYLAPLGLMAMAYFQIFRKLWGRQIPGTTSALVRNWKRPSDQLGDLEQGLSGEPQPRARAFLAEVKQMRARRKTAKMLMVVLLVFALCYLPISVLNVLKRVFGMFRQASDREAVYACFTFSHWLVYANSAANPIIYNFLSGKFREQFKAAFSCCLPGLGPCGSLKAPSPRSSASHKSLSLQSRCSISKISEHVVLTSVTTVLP
CHO parental Ca – ATP-evoked calcium signal inhibitors, parental CHO, primary screen, counter-screen for OX1R antagonist project, cell-based, fluorescence, Fluo-8 calcium dye; parental CHO-K1, ATP-induced calcium, Fluo-8 fluorescence; inhibition, % at 5.6 µM; 330,000 tested, 0.63% active;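 active means inhibition above that plate's mean sample inhibition plus 3 SD, cut at about 26% in these data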;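 further: 0% = ATP-challenged DMSO wells and 100% = DMSO wells without ATP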
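Test system: untransfected parental CHO cell line. Compound: one dose, 5.6 µM nominal. Detection: intracellular calcium via Fluo-8 no-wash fluorescent dye. Measure: % inhibition. Benchmarks: ATP-challenged DMSO wells low, unchallenged DMSO wells high.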
CHO-K1 Ca antag – nonselective inhibitor or artifact in parental CHO-K1 cells; ATP-induced calcium, Fluo-8 fluorescence; inhibition, % at 3 µM; 360,000 tested, 0.6% active;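 active means inhibition above a per-plate cutoff, the plate's mean sample inhibition plus 3 SD, cut at about 24% in these data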;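 further: 0% = DMSO plus EC80 ATP and 100% = DMSO alone without ATP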
M1 PAM parental – nonselective calcium activators in parental CHO-K1 cells, primary screen, counter-screen for M1 PAM project, cell-based, Fluo-8 calcium fluorescence, full deck, 1536-well. ATP EC20; 0% at ATP EC20, 100% at ATP max. activation, % at 3 µM. 360,000 tested, 0.02% active. AID 602247, 2012;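 active means activation above the run cutoff, the mean activation of all test compounds plus 3 SD, cut at about 40% in these data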;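 further: peak over basal fluorescence ratio in a 140 s read after ATP addition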
OX1R antag-2 – OX1R (HCRTR1) antagonists, primary screen, fluorescence, CHO/OX1R cells, Fluo-8 calcium, orexin A | 330,000 tested, 0.43% active | AID 434989, 2010 | inhibition, % at 5 µM | Fluo-8 calcium fluorescence;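 active means inhibition above its plate's threshold, mean inhibition of all tested compounds on the plate plus 3 SD, cut at about 37% in these data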;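 further: 0% = orexin A challenge wells and 100% = SB-334867-A antagonist wells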
CHO-K1 Ca ag – counter-screen for M1 agonists: effect in parental CHO-K1 cells; Fluo-8 calcium fluorescence; scaled to maximal ATP response, vehicle zero; activation, % at 3 µM; 360,000 tested, 0.48% active; in the data active means activation above about 15%;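 further: untransfected CHO-K1 host cells lacking M1 receptor as counterscreen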
An asterisk follows results filed as active; . = no result given.

SMILES	OX1R antag-1	CHO parental Ca	CHO-K1 Ca antag	M1 PAM parental	OX1R antag-2	CHO-K1 Ca ag
CC1(C)C(=O)OC(/C=C\c2ccccc2)C(C)(C)C1=O (stereo unspecified)	23.9	-6.2	-11.9	1.9	-23.1	0.6
O=C(C[C@@H]1C/C=C\C[C@H](Cc2ccc(F)cc2)C(=O)OC[C@H]2CCCN2C1=O)N[C@H](CO)Cc1ccccc1	11.0	-15.4	-7.8	13.6	-16.4	5.6
COc1ccc(CNC(=O)Cn2cc([N+](=O)[O-])cn2)cc1	11.3	-3.6	56.9*	-16.3	-6.3	-1.2
Cc1ccc(NCC(=O)N/N=C\c2ccc([N+](=O)[O-])o2)cc1	23.9	8.8	-26.2	17.7	-1.8	-0.2
Cc1cc(CSc2ccccc2)ccc1NC(=O)c1ccc(Cl)c([N+](=O)[O-])c1	33.0	-16.6	27.8*	6.1	-19.0	-0.7
OCCNc1nc(-c2ccccc2)nc2c1oc1ccccc12	40.3*	-23.2	-13.7	15.7	-13.5	2.5
CCN(CC)c1ccc(C(=C2C=CC(=[N+](CC)CC)C=C2)c2ccccc2)cc1	.	.	75.3*	-27.4	.	38.5*
Nc1nc(-c2ccccc2)nc2sc3c(c12)CCCC3	68.3*	-9.0	17.1	-15.3	5.6	-0.3
O=C(CCl)Nc1ccccc1Sc1ccccc1	24.4	-24.2	23.9*	-6.5	-17.4	-0.4
CCn1cc(C(=O)N2CCN(c3cccc(C)c3C)CC2)c(=O)c2ccc(C)nc21	8.4	-22.8	-0.3	-16.0	-31.2	-1.1
Cc1ccc(CC(NC(=O)c2ccccc2)C(=O)NC(Cc2ccccc2)C(=O)O)cc1 (stereo unspecified)	18.2	12.2	-6.0	18.9	-8.8	0.7
COc1ccc(C(=S)Nc2ccc(C)cc2)cc1	22.9	73.0*	-5.1	1.3	5.2	-0.4
CCN(CC)C(=O)C1=C(C)N(Cc2ccc(C(C)(C)C)cc2)C(=O)C(CC(=O)NCc2cccs2)C1 (stereo unspecified)	.	.	-8.5	7.3	.	0.9
CCCC1(C(=O)OCC)NC(c2ccc(OC)cc2OC)C2C(=O)N(c3ccc4c(c3)OCCO4)C(=O)C21 (stereo unspecified)	1.1	-15.1	46.0*	-3.5	-25.0	1.0
COc1ccc(NC(=O)CC2(CC(=O)O)CCCC2)cc1	-4.2	-3.4	8.6	9.0	-3.8	-0.6
COc1ccc(S(=O)(=O)N2CCN(c3ncccn3)CC2)cc1OC	4.3	-6.9	-5.8	12.7	-12.1	2.3
Cc1cnc(C(=O)OCC(=O)Nc2ccc(Oc3ccccc3)cc2)cn1	6.6	-1.6	-15.4	17.9	-11.1	1.6
CC1CCN(C(=O)C(NS(=O)(=O)c2cccc3nsnc23)C(C)C)CC1 (stereo unspecified)	43.1*	-13.3	-14.5	14.9	2.6	0.3
O=c1[nH]c(NCCO)nc2c1C1(CCCCC1)Cc1ccccc1-2	10.4	81.3*	-7.0	8.5	19.8	0.2
Cc1cccc(NC(=O)c2cc(-c3c(C)cc(C)cc3O)n[nH]2)c1	17.6	-2.2	-2.4	-11.4	6.4	-0.3
OCCCc1nc2n(n1)C(c1cccs1)C=C(c1ccc(Br)cc1)N2 (stereo unspecified)	17.4	38.7*	.	.	29.9	.
Cc1ccc(S(=O)(=O)N2CCCOC2CNC(=O)C(=O)NCCc2ccco2)cc1 (stereo unspecified)	.	.	-3.9	3.1	.	1.4
COc1ccc2cc3cc(C(=O)NCc4ccco4)oc3nc2c1	53.8*	-6.7	-12.6	-13.0	-20.8	0.1
O=C1OC(c2ccccc2)=N/C1=C/c1cccc(OC(=O)c2cccs2)c1	20.0	-9.5	42.8*	7.0	-1.7	2.0
O=C(NCCOC(=O)c1ccc([N+](=O)[O-])cc1)c1cccnc1	68.7*	1.8	1.5	-5.0	-9.2	1.8
SMILES	OX1R antag-1	CHO parental Ca	CHO-K1 Ca antag	M1 PAM parental	OX1R antag-2	CHO-K1 Ca ag
Cc1ccc(C(=O)NCC(=O)N2CCN(c3cccc(Cl)c3)CC2)s1	0.9	-19.2	4.6	-12.6	-24.3	0.3
Cc1ccc(CNC(=O)c2cc3c(=O)n4ccccc4nc3n(CC3CCCO3)c2=N)cc1 (stereo unspecified)	66.5*	-18.3	-12.8	19.6	-48.7	-0.6
O=C(CN1CCN(Cc2ccccc2Cl)CC1)N/N=C/C=C/c1ccccc1[N+](=O)[O-]	22.1	-12.9	27.3*	-12.5	-24.5	1.0
C/C=C(/C)C(=O)OC1CC(C)(C)C[C@H]2C3=CC[C@@H]4[C@@]5(C)CCC(O[C@@H]6O[C@@H](C(=O)O)[C@@H](O)C(O[C@@H]7OC[C@H](O)[C@@H](O)[C@@H]7O[C@@H]7OC(CO)C(O)[C@@H](O)[C@@H]7O)C6O[C@@H]6OC(CO)C(O)C(O)C6O)[C@@](C)(CO)[C@@H]5CC[C@]4(C)[C@]3(C)CC(O)[C@@]12CO (stereo partly specified)	24.5	100.8*	49.0*	-21.5	104.3*	66.7*
COc1cccc(-c2cc(C(=O)Nc3cc(OC)c(OC)c(OC)c3)no2)c1	41.2*	-11.9	-25.2	12.8	-3.5	4.5
COc1ccc(C(=O)NC2CC2)cc1OC1CCN(Cc2ccc(Cl)cc2)CC1	28.7	-20.6	-9.9	6.5	-23.3	0.9
COC(=O)C(=O)C1CCc2c(Cl)cc(OC)c(OC)c2C1=O (stereo unspecified)	.	.	-10.4	13.5	.	0.6
O=C(c1cccnc1Cl)N1CCOCC1	19.5	-8.2	-2.0	8.0	-12.4	0.0
CC(=O)c1cccc(NC(=O)CCn2c(=S)oc3ccccc32)c1	8.4	-14.8	1.9	-9.9	-11.3	0.6
CNc1nc(Oc2ccccc2C(=O)OC)nc(SC)n1	13.2	0.5	29.9*	-7.9	-5.2	-0.7
Cc1cc(N2CCCC2)c(F)cc1/C=C\[N+](=O)[O-]	.	.	28.1*	-2.4	.	25.0*
COc1ccc(C)cc1N/C(N)=N/c1nc(C)cc(C)n1	7.9	-12.8	-11.1	24.4	-19.2	2.6
COc1cccc(OC)c1C(=O)NC(=S)Nc1cc(-c2nc3ccccc3[nH]2)ccc1Cl	74.3*	-16.7	-0.1	10.9	20.1	3.4
CCc1ccc(S(=O)(=O)NC2CC(C)(C)NC(C)(C)C2)cc1	27.3	-8.5	-12.1	11.7	-7.5	-0.2
COc1ccc(NC(=S)c2ccncc2)cc1	16.0	-8.1	-8.8	3.5	-11.5	2.6
O=S(=O)(c1cccs1)N1CCCc2ccccc21	21.2	56.3*	-15.8	0.3	-8.5	0.8
Cc1cccc(C(=O)NNC(=O)c2ccc(NC(=O)C(C)(C)C)cc2)c1	20.4	-1.5	-8.1	11.8	-13.7	0.0
Cc1nn(-c2ccccc2)c(Cl)c1/C=N/NC(=O)c1ccco1	44.8*	-3.6	6.3	8.3	-9.9	0.5
COc1cc(NC(=O)CSCC(=O)Nc2cc(OC)cc(OC)c2)cc(OC)c1	63.1*	-6.8	.	.	1.1	.
O=C(NN(c1ccccc1)c1ccccc1)c1ccc([N+](=O)[O-])o1	10.0	-16.1	-19.8	4.8	-14.2	0.1
